In brackets after ≈: the same amount, converted by molar mass. Activity calls are given as the source filed them. The calls are words filed in the database; no cut-off is given here.
How the values were obtained:
Cryptococcus neoformans = experiment: Antimicrobial activity against Cryptococcus neoformans up to 64 ug/mL by broth microdilution susceptibility assay; type: functional, organism-based
Candida albicans = experiment: Antimicrobial activity against Candida albicans up to 64 ug/mL by broth microdilution susceptibility assay; type: functional, organism-based
Staphylococcus aureus = experiment: Antimicrobial activity against Staphylococcus aureus up to 64 ug/mL by broth microdilution susceptibility assay; type: functional, organism-based
Neisseria gonorrhoeae = experiment: Antimicrobial activity against Neisseria gonorrhoeae up to 64 ug/mL by broth microdilution susceptibility assay; type: functional, organism-based
MCF7 = experiment: Growth inhibition of human MCF7 cells; type: functional
Summary of the method: (§1)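 Human cancer cell line panel: pancreas (BXPC-3), breast (MCF-7), CNS (SF-268), non-small-cell lung (NCI-H460), colon (KM20L2) and prostate (DU-145). Growth inhibition is reported as GI50 in µg/mL.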

SF-268 = experiment: Growth inhibition of human SF268 cells; type: functional; summary of the method: as §1
[1] = test system: Stenotrophomonas maltophilia; experiment: Antimicrobial activity against Stenotrophomonas maltophilia up to 64 ug/mL by broth microdilution susceptibility assay; type: functional, organism-based
KM-20L2 = experiment: Growth inhibition of human KM20L2 cells; type: functional; summary of the method: as §1
Enterococcus faecalis = experiment: Antimicrobial activity against Enterococcus faecalis up to 64 ug/mL by broth microdilution susceptibility assay; type: functional, organism-based
Streptococcus pneumoniae = experiment: Antimicrobial activity against Streptococcus pneumoniae up to 64 ug/mL by broth microdilution susceptibility assay; type: functional, organism-based
NCI-H460 = experiment: Growth inhibition of human NCI-H460 cells; type: functional; summary of the method: as §1
Micrococcus luteus = experiment: Antimicrobial activity against Micrococcus luteus up to 64 ug/mL by broth microdilution susceptibility assay; type: functional, organism-based
Escherichia coli = experiment: Antimicrobial activity against Escherichia coli up to 64 ug/mL by broth microdilution susceptibility assay; type: functional, organism-based
DU-145 = experiment: Growth inhibition of human DU145 cells; type: functional; summary of the method: as §1
BXPC-3 = experiment: Growth inhibition of human BxPC3 cells; type: functional; summary of the method: as §1
Enterobacter cloacae = experiment: Antimicrobial activity against Enterobacter cloacae up to 64 ug/mL by broth microdilution susceptibility assay; type: functional, organism-based

Structure (SMILES)	Activity (Cryptococcus neoformans)	Activity (Candida albicans)	Activity (Staphylococcus aureus)	Activity (Neisseria gonorrhoeae)	GI50 (MCF7)	GI50 (SF-268)	Activity [1]	GI50 (KM-20L2)	Activity (Enterococcus faecalis)	Activity (Streptococcus pneumoniae)	GI50 (NCI-H460)	Activity (Micrococcus luteus)	Activity (Escherichia coli)	GI50 (DU-145)	GI50 (BXPC-3)	Activity (Enterobacter cloacae)
CC(C)Cc1ncc(-c2c[nH]c3ccccc23)o1 [LABRADORIN 1]	inactive	inactive	inactive	inactive	3.9 µg/mL (≈ 16.2 µM)	5.1 µg/mL (≈ 21.2 µM)	inactive	3.5 µg/mL (≈ 14.6 µM)	inactive	inactive	9.8 µg/mL (≈ 40.8 µM)	inactive	inactive	4 µg/mL (≈ 16.6 µM)	6.2 µg/mL (≈ 25.8 µM)	inactive
CCCCCc1ncc(-c2c[nH]c3ccccc23)o1 [LABRADORIN 2]	inactive	inactive	inactive	inactive	27.4 µg/mL (≈ 108 µM)	58.8 µg/mL (≈ 231 µM)	inactive	9.7 µg/mL (≈ 38.1 µM)	inactive	inactive	9.6 µg/mL (≈ 37.7 µM)	inactive	inactive	11.4 µg/mL (≈ 44.8 µM)	9.6 µg/mL (≈ 37.7 µM)	inactive
